ChEMBL document CHEMBL1152161, “A facile synthesis, antibacterial, and antitubercular studies of some piperidin-4-one and tetrahydropyridine derivatives” (2008)
Converted amounts (≈) assume the structure as drawn. The source made the active and inactive calls. No cut-off for these calls is given here.

Experiments:
[1] = system: Staphylococcus aureus; experiment: Antibacterial activity against Staphylococcus aureus by broth micro dilution method; assay type: functional
Procedure, shortened: (§1)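 MIC90 was found by broth microdilution following NCCLS methods. Compounds were tested up to a top concentration of […]. Linezolid and trovafloxacin served as positive controls and DMSO as the negative control.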

[2] = system: Staphylococcus epidermidis; experiment: Antibacterial activity against Staphylococcus epidermidis by broth micro dilution method; assay type: functional
Procedure, shortened: (§2)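 MIC90 was determined by broth microdilution following NCCLS methods. Linezolid and trovafloxacin were run as positive controls, with DMSO as the negative control. Compounds were tested up to a top concentration of 128.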

[3] = system: Enterococcus faecalis; experiment: Antibacterial activity against Enterococcus faecalis by broth micro dilution method; assay type: functional; procedure, shortened: as §1
[4] = system: Enterococcus faecalis; experiment: Antibacterial activity against vancomycin and linezolid-resistant Enterococcus faecalis by broth micro dilution method; assay type: functional; procedure, shortened: as §2
[5] = system: Enterococcus faecium; experiment: Antibacterial activity against vancomycin-resistant Enterococcus faecium by broth micro dilution method; assay type: functional; details: Enterococcus faecium; procedure, shortened: as §2
[6] = system: Staphylococcus aureus; experiment: Antibacterial activity against methicillin-resistant Staphylococcus aureus at 128 ug/mL by broth micro dilution method; assay type: functional, organism-based; procedure, shortened: as §2
[7] = system: Staphylococcus epidermidis; experiment: Antibacterial activity against methicillin-resistant Staphylococcus epidermidis at 128 ug/mL by broth micro dilution method; assay type: functional, organism-based; procedure, shortened: as §2
[8] = system: Enterococcus faecalis; experiment: Antibacterial activity against vancomycin-resistant Enterococcus faecalis at 128 ug/mL by broth micro dilution method; assay type: functional, organism-based; procedure, shortened: as §2
[9] = system: Enterococcus faecium; experiment: Antibacterial activity against Enterococcus faecium at 128 ug/mL by broth micro dilution method; assay type: functional, organism-based
[10] = system: Escherichia coli; experiment: Antibacterial activity against Escherichia coli LCB0010 at 128 ug/mL by broth micro dilution method; assay type: functional, organism-based
[11] = system: Moraxella catarrhalis; experiment: Antibacterial activity against Moraxella catarrhalis by broth micro dilution method; assay type: functional; procedure, shortened: as §1
[12] = system: Escherichia coli; experiment: Antibacterial activity against Escherichia coli LCB0011 at 128 ug/mL by broth micro dilution method; assay type: functional, organism-based
[13] = system: Escherichia coli; experiment: Antibacterial activity against Escherichia coli LCB0012 at 128 ug/mL by broth micro dilution method; assay type: functional, organism-based
[14] = system: Pseudomonas aeruginosa; experiment: Antibacterial activity against Pseudomonas aeruginosa at 128 ug/mL by broth micro dilution method; assay type: functional, organism-based
[15] = system: Klebsiella pneumoniae; experiment: Antibacterial activity against Klebsiella pneumoniae at 128 ug/mL by broth micro dilution method; assay type: functional, organism-based
[16] = system: Haemophilus influenzae; experiment: Antibacterial activity against Haemophilus influenzae at 128 ug/mL by broth micro dilution method; assay type: functional, organism-based
[17] = system: Mycobacterium tuberculosis; experiment: Antitubercular activity against Mycobacterium tuberculosis H37Rv ATCC 27294 by radiometric respiratory technique; assay type: functional
[18] = system: Mycobacterium tuberculosis; experiment: Antitubercular potency, ratio of Isoniazid MIC to drug MIC against Mycobacterium tuberculosis H37Rv ATCC 27294; assay type: functional
[19] = system: Mycobacterium tuberculosis; experiment: Antitubercular potency, ratio of Rifampicin MIC to drug MIC against Mycobacterium tuberculosis H37Rv ATCC 27294; assay type: functional
[20] = system: Staphylococcus aureus; experiment: Antibacterial activity against methicillin-resistant Staphylococcus aureus by broth micro dilution method; assay type: functional; procedure, shortened: as §2
[21] = system: Staphylococcus epidermidis; experiment: Antibacterial activity against Staphylococcus epidermidis at 128 ug/mL by broth micro dilution method; assay type: functional, organism-based
[22] = system: Enterococcus faecalis; experiment: Antibacterial activity against vancomycin and linezolid-resistant Enterococcus faecalis at 128 ug/mL by broth micro dilution method; assay type: functional, organism-based; procedure, shortened: as §2
[23] = system: Escherichia coli; experiment: Antibacterial activity against Escherichia coli LCB0012 by broth micro dilution method; assay type: functional; procedure, shortened: as §1
[24] = system: Staphylococcus aureus; experiment: Antibacterial activity against Staphylococcus aureus at 128 ug/mL by broth micro dilution method; assay type: functional, organism-based
[25] = system: Enterococcus faecalis; experiment: Antibacterial activity against Enterococcus faecalis at 128 ug/mL by broth micro dilution method; assay type: functional, organism-based
[26] = system: Moraxella catarrhalis; experiment: Antibacterial activity against Moraxella catarrhalis at 128 ug/mL by broth micro dilution method; assay type: functional, organism-based

SMILES | MIC90 [1] [µg/mL] | MIC90 [3] [µg/mL] | MIC90 [5] [µg/mL] | Activity [6] | Activity [7] | Activity [8] | Activity [9] | Activity [10] | Activity [12] | Activity [14] | Activity [15] | Activity [16] | MIC [17] [µg/mL] | Ratio [18] | Ratio [19] | Activity [21] | Activity [22] | MIC90 [23] [µg/mL] | Activity [26] | also measured
CCOC(=O)C1=C(O)CC(c2ccccc2)N(C(=O)Cn2cnc3ccccc32)C1c1ccccc1 (stereo unspecified) | 32 (≈ 66.5 µM) | 128 (≈ 266 µM) | 64 (≈ 133 µM) | inactive | inactive | inactive | inactive | inactive | inactive | inactive | inactive | inactive | 16 (≈ 33.2 µM) | 1.56 | 200 |  |  |  |  | MIC90 [2]: 128 µg/mL (≈ 266 µM); MIC90 [4]: 128 µg/mL (≈ 266 µM); MIC90 [11]: 64 µg/mL (≈ 133 µM); Activity [13]: inactive
NNC(=O)c1ccncc1 [ISONIAZID] |  |  |  |  |  |  |  |  |  |  |  |  | 0.25 (≈ 1.82 µM) |  |  |  |  |  |  | 
COc1ccc(C2C(C)C(=O)C(C)C(c3ccc(OC)cc3)N2C(=O)Cn2cnc3ccccc32)cc1 (stereo unspecified) | 16 (≈ 32.2 µM) | 64 (≈ 129 µM) | 16 (≈ 32.2 µM) |  | inactive | inactive | inactive | inactive | inactive | inactive | inactive | inactive | 64 (≈ 129 µM) | 0.39 | 50 | inactive | inactive | 128 (≈ 257 µM) |  | MIC90 [20]: 128 µg/mL (≈ 257 µM); MIC90 [11]: 16 µg/mL (≈ 32.2 µM)
Cc1ccc(C2CC(=O)C(C)C(c3ccc(C)cc3)N2C(=O)Cn2cnc3ccccc32)cc1 (stereo unspecified) |  |  | 64 (≈ 142 µM) | inactive | inactive | inactive | inactive | inactive | inactive | inactive | inactive | inactive |  |  |  | inactive | inactive | 128 (≈ 283 µM) | inactive | Activity [24]: inactive; Activity [25]: inactive
CO[C@H]1/C=C/O[C@@]2(C)Oc3c(C)c(O)c4c(O)c(c(/C=N/N5CCN(C)CC5)c(O)c4c3C2=O)NC(=O)/C(C)=C\C=C\[C@H](C)[C@H](O)[C@@H](C)[C@@H](O)[C@@H](C)[C@H](OC(C)=O)[C@@H]1C [RIFAMPIN] |  |  |  |  |  |  |  |  |  |  |  |  | 32 (≈ 38.9 µM) |  |  |  |  |  |  | 
COc1ccccc1C1C(C)C(=O)C(C)C(c2ccccc2OC)N1C(=O)Cn1cnc2ccccc21 (stereo unspecified) | 32 (≈ 64.3 µM) | 64 (≈ 129 µM) | 16 (≈ 32.2 µM) | inactive | inactive | inactive | inactive | inactive | inactive | inactive | inactive | inactive | 128 (≈ 257 µM) | 0.19 | 25 | inactive | inactive |  | inactive | Activity [13]: inactive
COc1ccc(C2CC(=O)C(C)C(c3ccc(OC)cc3)N2C(=O)Cn2cnc3ccccc32)cc1 (stereo unspecified) |  |  | 128 (≈ 265 µM) | inactive | inactive | inactive | inactive | inactive | inactive | inactive | inactive | inactive |  |  |  | inactive | inactive | 128 (≈ 265 µM) | inactive | Activity [24]: inactive; Activity [25]: inactive
